Test results taken from ChEMBL document CHEMBL2321766, “Optimization of a Novel Series of TRPV4 Antagonists with In Vivo Activity in a Model of Pulmonary Edema” (ACS Med Chem Lett, 2013).
The source made the active and inactive calls. The calls are words filed in the database; no cut-off is given here.

How the values were obtained:
[1] = Oral bioavailability in Sprague-Dawley rat at 2 mg/kg by HPLC-MS/MS analysis; assay type: ADME, organism-based; settings: in vivo
[2] = (§1) Half life in Sprague-Dawley rat plasma at 2 mg/kg, po by HPLC-MS/MS analysis; assay type: ADME, organism-based; design: dose 2 mg/kg, route oral; settings: Sprague-Dawley, plasma
[3] = Clearance in Sprague-Dawley rat plasma at 1 mg/kg, iv by HPLC-MS/MS analysis; assay type: ADME, organism-based; design: dose 1 mg/kg, route intravenous
[4] = target: T1, Transient receptor potential cation channel subfamily V member 4 (Homo sapiens, UniProt Q9HBA0); test: Antagonist activity at human recombinant TRPV4 expressed in BacMam virus infected HEK MSRII cells assessed as inhibition of GSK634775-induced calcium […] treated 10 mins prior to TRPV4 agonist, GSK634775 by FLIPR assay
T1 sequence (Q9HBA0 whole entry): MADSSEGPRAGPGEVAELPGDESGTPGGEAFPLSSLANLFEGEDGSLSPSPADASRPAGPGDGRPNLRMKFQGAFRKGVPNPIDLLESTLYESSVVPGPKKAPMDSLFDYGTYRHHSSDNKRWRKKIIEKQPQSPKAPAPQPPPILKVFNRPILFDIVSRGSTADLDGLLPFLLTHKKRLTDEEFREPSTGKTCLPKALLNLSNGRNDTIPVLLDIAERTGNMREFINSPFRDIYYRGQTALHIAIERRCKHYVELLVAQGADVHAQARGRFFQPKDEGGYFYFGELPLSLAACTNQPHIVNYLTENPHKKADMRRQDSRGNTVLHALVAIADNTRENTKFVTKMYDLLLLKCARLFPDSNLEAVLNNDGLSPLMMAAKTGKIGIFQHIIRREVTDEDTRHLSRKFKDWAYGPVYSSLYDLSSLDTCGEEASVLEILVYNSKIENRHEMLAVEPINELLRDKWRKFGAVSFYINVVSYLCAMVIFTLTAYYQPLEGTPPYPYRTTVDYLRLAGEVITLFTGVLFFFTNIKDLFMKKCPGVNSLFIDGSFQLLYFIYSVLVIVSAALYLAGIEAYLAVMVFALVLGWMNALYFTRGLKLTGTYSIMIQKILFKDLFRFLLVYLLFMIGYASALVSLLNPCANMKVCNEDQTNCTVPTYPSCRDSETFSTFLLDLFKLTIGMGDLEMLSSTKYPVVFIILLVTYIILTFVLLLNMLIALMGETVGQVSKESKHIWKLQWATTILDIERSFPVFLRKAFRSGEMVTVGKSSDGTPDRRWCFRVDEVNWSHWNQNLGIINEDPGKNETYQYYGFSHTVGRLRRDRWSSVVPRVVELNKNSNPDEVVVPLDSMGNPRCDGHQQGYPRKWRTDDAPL

[5] = target: T1, Transient receptor potential cation channel subfamily V member 4; test: Agonist activity at human TRPV4
[6] = tested on: Rattus norvegicus; test: Decrease in lung/body weight ratio in GSK1016790A-induced Sprague-Dawley rat pulmonary edema model at 10 mg/kg, iv administered 30 mins prior to GSK-1016790A injection; assay type: functional, organism-based; design: dose 10 mg/kg
Procedure, shortened: (§2)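 Rats given vehicle, 3 or 10 mg/kg iv 30 min before iv challenge with the TRPV4 agonist GSK1016790A at rising doses. Mean arterial pressure recorded during pretreatment and after agonist. Pulmonary edema scored as wet lung weight/body weight ratio, compared with vehicle-treated rats. Plasma drug levels measured at both doses.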

[7] = target: Voltage-dependent L-type calcium channel subunit alpha-1C (Homo sapiens, UniProt Q13936); test: Inhibition of human Cav1.2 expressed in HEK293 cells assessed as decrease in calcium […] at >10 uM by FLIPR analysis; assay type: cell-based
[8] = target: Transient receptor potential cation channel subfamily V member 4 (Rattus norvegicus, UniProt Q9ERZ8); test: Antagonist activity at rat TRPV4
Chain of Transient receptor potential cation channel subfamily V member 4 (Rattus norvegicus, UniProt Q9ERZ8) (Q9ERZ8 whole entry): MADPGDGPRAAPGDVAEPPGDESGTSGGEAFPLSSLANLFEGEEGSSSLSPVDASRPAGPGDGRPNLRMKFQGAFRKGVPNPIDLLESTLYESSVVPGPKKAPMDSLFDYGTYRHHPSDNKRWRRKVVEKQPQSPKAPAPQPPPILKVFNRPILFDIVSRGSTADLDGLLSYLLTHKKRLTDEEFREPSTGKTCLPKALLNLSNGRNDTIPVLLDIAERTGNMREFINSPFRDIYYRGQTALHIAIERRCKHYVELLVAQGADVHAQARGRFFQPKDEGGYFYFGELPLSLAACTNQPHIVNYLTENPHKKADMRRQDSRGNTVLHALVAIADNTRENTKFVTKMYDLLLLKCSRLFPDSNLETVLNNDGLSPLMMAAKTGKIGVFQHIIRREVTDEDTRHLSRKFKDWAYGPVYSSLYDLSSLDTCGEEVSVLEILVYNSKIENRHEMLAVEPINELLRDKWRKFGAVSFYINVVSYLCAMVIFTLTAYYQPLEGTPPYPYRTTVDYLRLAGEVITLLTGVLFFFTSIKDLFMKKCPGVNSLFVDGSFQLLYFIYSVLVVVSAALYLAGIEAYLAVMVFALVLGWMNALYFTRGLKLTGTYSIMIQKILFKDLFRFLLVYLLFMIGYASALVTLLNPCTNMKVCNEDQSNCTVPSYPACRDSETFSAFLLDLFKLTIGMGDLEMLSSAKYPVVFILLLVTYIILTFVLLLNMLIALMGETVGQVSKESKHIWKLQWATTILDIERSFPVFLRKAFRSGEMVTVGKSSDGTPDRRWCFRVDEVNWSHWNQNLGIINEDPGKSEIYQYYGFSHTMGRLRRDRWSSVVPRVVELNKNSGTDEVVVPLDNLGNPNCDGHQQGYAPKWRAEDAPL

[9] = tested on: Rattus norvegicus; test: Reduction of GSK-1016790A-induced decrease in mean arterial pressure in iv dosed Sprague-Dawley rat administered 30 mins prior to GSK-1016790A injection; assay type: functional, organism-based; settings: Artery; procedure, shortened: as §2
[10] = target: Transient receptor potential cation channel subfamily V member 4 (Rattus norvegicus) (UniProt Q9ERZ8); test: Agonist activity at rat TRPV4
Chain of Transient receptor potential cation channel subfamily V member 4 (Rattus norvegicus) (Q9ERZ8 whole entry): as above

[11] = tested on: Rattus norvegicus; test: Effect on mean arterial pressure in Sprague-Dawley rat at 3 to 10 mg/kg, iv; assay type: ADME, organism-based, Artery; design: dose 3-10 mg/kg, route intravenous; settings: in vivo; procedure, shortened: as §2
[12] = tested on: Plasma; test: Fraction unbound in human plasma; assay type: ADME, cell-free
[13] = tested on: Plasma; test: Fraction unbound in rat plasma; assay type: ADME, cell-free
[14] = target: Sodium channel protein type 5 subunit alpha (Homo sapiens, UniProt Q14524); test: Inhibition of human Nav1.5 expressed in HEK293 cells at >10 uM; assay type: cell-based
Chain of Sodium channel protein type 5 subunit alpha (Q14524 whole entry): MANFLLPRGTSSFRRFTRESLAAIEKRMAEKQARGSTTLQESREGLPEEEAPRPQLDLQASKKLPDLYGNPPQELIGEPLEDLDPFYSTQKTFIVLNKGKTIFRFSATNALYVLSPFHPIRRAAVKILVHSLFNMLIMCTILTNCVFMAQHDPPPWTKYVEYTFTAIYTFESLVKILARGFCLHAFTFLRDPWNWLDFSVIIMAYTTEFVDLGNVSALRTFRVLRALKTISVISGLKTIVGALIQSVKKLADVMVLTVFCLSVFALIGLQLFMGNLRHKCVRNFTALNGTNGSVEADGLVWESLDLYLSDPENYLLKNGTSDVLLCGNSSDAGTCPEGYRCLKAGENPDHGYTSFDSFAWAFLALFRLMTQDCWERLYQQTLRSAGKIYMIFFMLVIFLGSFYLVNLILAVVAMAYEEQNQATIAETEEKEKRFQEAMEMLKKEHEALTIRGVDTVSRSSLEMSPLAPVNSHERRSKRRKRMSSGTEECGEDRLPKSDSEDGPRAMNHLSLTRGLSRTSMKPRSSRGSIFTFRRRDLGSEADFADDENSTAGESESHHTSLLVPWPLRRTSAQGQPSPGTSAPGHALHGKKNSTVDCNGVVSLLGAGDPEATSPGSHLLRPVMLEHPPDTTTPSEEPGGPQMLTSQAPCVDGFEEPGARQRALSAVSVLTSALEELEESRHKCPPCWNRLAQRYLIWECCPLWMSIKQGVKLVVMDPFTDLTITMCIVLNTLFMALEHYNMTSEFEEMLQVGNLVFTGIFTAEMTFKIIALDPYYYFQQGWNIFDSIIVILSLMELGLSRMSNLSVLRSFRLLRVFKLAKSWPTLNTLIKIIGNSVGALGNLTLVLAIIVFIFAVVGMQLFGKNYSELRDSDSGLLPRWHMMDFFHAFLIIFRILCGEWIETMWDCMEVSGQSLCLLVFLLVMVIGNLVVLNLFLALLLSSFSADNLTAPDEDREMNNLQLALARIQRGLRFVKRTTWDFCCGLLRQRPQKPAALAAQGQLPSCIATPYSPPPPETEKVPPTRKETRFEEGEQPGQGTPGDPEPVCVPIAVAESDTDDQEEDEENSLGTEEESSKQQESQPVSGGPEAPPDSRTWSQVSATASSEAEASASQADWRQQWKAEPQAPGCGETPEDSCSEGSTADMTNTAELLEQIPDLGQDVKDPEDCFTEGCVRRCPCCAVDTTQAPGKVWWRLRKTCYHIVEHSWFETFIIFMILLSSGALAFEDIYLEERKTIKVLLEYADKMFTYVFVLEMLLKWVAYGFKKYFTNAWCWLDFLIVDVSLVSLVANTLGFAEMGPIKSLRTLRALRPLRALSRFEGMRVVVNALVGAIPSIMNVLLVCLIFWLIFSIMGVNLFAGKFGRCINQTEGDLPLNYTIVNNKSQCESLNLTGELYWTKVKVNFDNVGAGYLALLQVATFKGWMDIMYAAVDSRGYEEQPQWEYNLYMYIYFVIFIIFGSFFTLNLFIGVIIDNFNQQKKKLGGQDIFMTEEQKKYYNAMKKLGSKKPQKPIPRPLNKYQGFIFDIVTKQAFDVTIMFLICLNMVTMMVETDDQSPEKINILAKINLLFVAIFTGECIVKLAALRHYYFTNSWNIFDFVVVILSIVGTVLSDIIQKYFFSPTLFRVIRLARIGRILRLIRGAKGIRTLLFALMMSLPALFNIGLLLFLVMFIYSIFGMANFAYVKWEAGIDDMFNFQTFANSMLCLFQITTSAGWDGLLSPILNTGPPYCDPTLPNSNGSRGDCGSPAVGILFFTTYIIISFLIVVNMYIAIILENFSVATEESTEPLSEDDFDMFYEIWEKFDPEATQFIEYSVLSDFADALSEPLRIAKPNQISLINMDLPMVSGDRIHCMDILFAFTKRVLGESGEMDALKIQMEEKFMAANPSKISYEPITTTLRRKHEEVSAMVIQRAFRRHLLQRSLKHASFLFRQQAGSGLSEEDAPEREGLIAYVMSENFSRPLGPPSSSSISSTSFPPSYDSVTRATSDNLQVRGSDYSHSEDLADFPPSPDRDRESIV

[15] = tested on: Rattus norvegicus; test: Decrease in lung/body weight ratio in GSK1016790A-induced Sprague-Dawley rat pulmonary edema model at 3 mg/kg, iv administered 30 mins prior to GSK-1016790A injection; assay type: functional, organism-based; design: dose 3 mg/kg; procedure, shortened: as §2
[16] = target: Potassium voltage-gated channel subfamily A member 5 (Homo sapiens) (UniProt P22460); test: Inhibition of human Kv1.5 expressed in CHO cells assessed as decrease in channel current at > 10 uM by patch clamp analysis; assay type: cell-based
Chain of Potassium voltage-gated channel subfamily A member 5 (Homo sapiens) (P22460 whole entry): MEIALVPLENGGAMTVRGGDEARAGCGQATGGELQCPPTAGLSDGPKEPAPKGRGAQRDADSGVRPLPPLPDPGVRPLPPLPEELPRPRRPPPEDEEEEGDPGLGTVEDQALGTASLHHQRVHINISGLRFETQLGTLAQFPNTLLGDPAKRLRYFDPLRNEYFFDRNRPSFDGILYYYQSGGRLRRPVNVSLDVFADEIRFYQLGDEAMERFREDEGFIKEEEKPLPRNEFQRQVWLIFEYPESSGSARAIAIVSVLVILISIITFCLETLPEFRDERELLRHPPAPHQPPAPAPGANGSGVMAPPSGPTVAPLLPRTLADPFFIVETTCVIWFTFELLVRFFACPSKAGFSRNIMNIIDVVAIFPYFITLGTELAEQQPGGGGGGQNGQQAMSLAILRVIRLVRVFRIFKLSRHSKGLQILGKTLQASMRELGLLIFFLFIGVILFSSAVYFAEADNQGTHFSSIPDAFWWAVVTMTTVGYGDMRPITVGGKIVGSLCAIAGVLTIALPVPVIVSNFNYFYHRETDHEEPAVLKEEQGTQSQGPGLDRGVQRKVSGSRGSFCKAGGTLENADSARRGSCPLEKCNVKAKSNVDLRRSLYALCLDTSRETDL

[17] = tested on: Plasma; test: Stability of the compound in Sprague-Dawley rat plasma at 1 mg/kg, iv by HPLC-MS/MS analysis; assay type: ADME, organism-based; design: dose 1 mg/kg, route intravenous; settings: in vivo
[18] = tested on: Plasma; test: as §1; assay type: ADME, organism-based; design: dose 2 mg/kg, route oral; settings: in vivo, BLD = below limit of detection

Structure (SMILES)	bioavailability [1] [%]	half-life [2] [h]	clearance [3] [mL/min/kg]	IC50 [4] [nM]	other results
Cc1ccc(N2CCC(n3c(NC(C)C)nc4c(C(=O)N(C)C)c(Cl)c(Cl)cc43)CC2)cc1	38	1.6	18	126	
CC(C)Nc1nc2c(C(=O)N(C)C)c(Cl)c(Cl)cc2n1C1CCN(c2ccc(C(C)(C)C)cc2)CC1	39	3.7	34	50.1	
CC(C)Nc1nc2c(C(=O)N(C)C)c(Cl)c(Cl)cc2n1C1CCN(C(=O)c2ccc(C(C)(C)C)cc2)CC1				1260	
CC(C)Nc1nc2c(C(=O)N(C)C)c(Cl)c(Cl)cc2n1C1CCN(c2ccc(C(C)(C)C#N)cc2)CC1	31	1.6	13	31.6	Activity [5]: inactive; Activity [6]: Active; inhibition (INH) [7]: Not Active; IC50 [8]: 32 nM; Activity [9]: Dose-dependent effect; Activity [10]: inactive; Activity [11]: Non-toxic; Cp(f) [12]: 4.4%; Cp(f) [13]: 3.3%; inhibition (INH) [14]: Not Active; Activity [15]: inactive; inhibition [16]: inactive
CC(C)Nc1nc2c(C(=O)N(C)C)c(Cl)c(Cl)cc2n1CC1CCN(c2ccccc2)CC1				5010	
CC(C)Nc1nc2c(C(=O)N(C)C)c(Cl)c(Cl)cc2n1C1CCN(c2ccc(C3(C#N)CCOCC3)cc2)CC1	22	2.1	25	3.2	
COC(=O)C(C)(C)c1ccc(N2CCC(n3c(NC(C)C)nc4c(C(=O)N(C)C)c(Cl)c(Cl)cc43)CC2)cc1				15.8	Stability [17]: Unstable; t1/2 [18]: BLD
CC(C)Nc1nc2c(C(=O)N(C)C)c(Cl)c(Cl)cc2n1C1CCN(c2ccc(OC(C)C)cc2)CC1	36	2.1	46	12.6	
Cc1cccc(N2CCC(n3c(NC(C)C)nc4c(C(=O)N(C)C)c(Cl)c(Cl)cc43)CC2)c1	76	3.2	12	126	
CC(C)Nc1nc2c(C(=O)N(C)C)c(Cl)c(Cl)cc2n1C1CCN(Cc2ccccc2)CC1				1000	
CC(C)Nc1nc2c(C(=O)N(C)C)c(Cl)c(Cl)cc2n1C1CCN(C(=O)Nc2ccccc2)CC1				2510	
CC(C)Nc1nc2c(C(=O)N(C)C)c(Cl)c(Cl)cc2n1C1CCN(S(=O)(=O)c2ccc(Cl)cc2)CC1				3980	
CC(C)Nc1nc2c(C(=O)N(C)C)c(Cl)c(Cl)cc2n1C1CCN(c2ccccc2)CC1				200	
CC(C)Nc1nc2c(C(=O)N(C)C)c(Cl)c(Cl)cc2n1C1CCN(c2ccc(C(C)(C)C(=O)O)cc2)CC1				> 10000	
CC(C)Nc1nc2c(C(=O)N(C)C)c(Cl)c(Cl)cc2n1C1CCN(c2ccc(C3CCCCC3)cc2)CC1	7	2.8	9.3	31.6	
CC(C)Nc1nc2c(C(=O)N(C)C)c(Cl)c(Cl)cc2n1-c1ccc(N2CCCCC2)cc1				631	
